Rev-erbA mod: modulates human Rev-erb alpha binding to DNA; Rev-erbα–FITC-DNA binding, fluorescence polarization, 90 min; 0.79% of 370,000 active; P20393; activity, % at 10 µM;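 active means activity above about 14%, limit read from the data; passing the limit was not always enough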;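 further: 0% = DMSO wells with 35 nM protein and 100% = DMSO wells with 750 nM protein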
aDG glyco act: alpha-DG glycosylation activation. Pro5-aDG cells, alpha-DG glycosylation AlphaScreen (IIH6); 0% Pro5, 100% B10-LARGE cell signal. activation, % at 10 µM. 0.22% of 360,000 active;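 active means activation of at least 8% versus controls, or a plate z-score of at least 8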;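 further: Pro5 are CHO cells carrying HIG-tagged alpha-DG that lacks glycosylation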
CSN inh: blocks human CSN-mediated cullin deneddylation; Purified CSN, SCF-Nedd8-OG deneddylation, fluorescence polarization; 0.38% of 360,000 active; inhibition, % at 12.5 µM; Q92905;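 active means pattern-corrected inhibition above about 35%, with an unprinted fluorescence ratio check between 0.5 and 1.5, limit read from the data, passing the limit was not always enough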;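 further: 0% = enzyme with substrate and 100% = substrate without enzyme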
Target sequence (Q92905 whole entry, looked up, one chain of several): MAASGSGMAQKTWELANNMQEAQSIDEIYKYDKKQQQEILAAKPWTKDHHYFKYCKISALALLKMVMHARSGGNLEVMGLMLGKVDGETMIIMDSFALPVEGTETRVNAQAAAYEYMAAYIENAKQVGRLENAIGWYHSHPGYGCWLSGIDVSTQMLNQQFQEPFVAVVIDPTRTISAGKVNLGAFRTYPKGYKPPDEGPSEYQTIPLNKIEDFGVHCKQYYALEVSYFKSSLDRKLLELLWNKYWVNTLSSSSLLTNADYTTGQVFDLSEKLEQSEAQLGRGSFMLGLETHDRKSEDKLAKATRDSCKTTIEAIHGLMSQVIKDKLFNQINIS
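Material: purified human Csn5 enzyme expressed in HEK293T cells / Medium: Tris buffer pH 7.5, NaCl, DTT, Tween-20, trehalose, ovalbumin / Compound dosing: 12.5 µM single point / Schedule: 90 min incubation of compound, enzyme and substrate at room temperature / Signal: fluorescence polarization of the substrate / Control set: no-enzyme wells high, enzyme-with-substrate wells low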
HNF4A DNA FP: change in binding of human HNF4 alpha to DNA; AID 1224865; 0.3% of 360,000 active; HNF4a-FITC DNA binding, fluorescence polarization, 1 h; activity change, % at 10 µM; P41235; in the data active means activity change above about 30%, passing the limit was not always enough
NR1D1 mod conf: Rev-erb alpha (human) modulation, hit confirmation; shares compounds with Rev-erbA mod; Rev-erb alpha FITC-DNA binding, fluorescence polarization, 90 min; activation, % at 25 µM; 61% of 3,000 active; AID 1259319;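 active means activation at or above a set limit, or at least 3 SD above the negative control mean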;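 further: 0% = 35 nM protein with DMSO and 100% = 750 nM protein high control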
RORg DNA counter: RORgamma DNA-binding activity, dose-response counter-screen; shares compounds with Rev-erbA mod; purified RORgamma protein-FITC-DNA binding, fluorescence polarization; IC50, µM; 8% of 910 active;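 active means Compounds whose fitted half-maximal concentration for disrupting protein-DNA binding is below 10 micromolar; the record names Rev-erb in its text, so the target is in doubt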
* hit, by the source's call; i = inactive; . = no result shown. In the library only some 1.5% were active in any assay of this set; here they are far more common.

SMILES	Rev-erbA mod	aDG glyco act	CSN inh	HNF4A DNA FP	NR1D1 mod conf	others
CC1CCC2(CCC(=O)N2CCCO)CC1 (stereo not drawn)	17	.	.	.	.
COc1ccc(Cn2cc(CN3[C@@H](CC(C)C)COc4cccc(F)c4S3(=O)=O)nn2)cc1	1	.	.	.	.
Cc1ccc(-c2cc(C(F)(F)F)n3nc(C(=O)Nc4ccon4)cc3n2)cc1C	-3	0	3	-1	.
CCOc1ccc(-n2c(SCC(=O)Nc3ccc(S(=O)(=O)Nc4nccs4)cc3)nnc2-c2ccncc2)cc1	1	.	.	.	.
Cc1c(O)ccc(NS(=O)(=O)c2ccccc2)c1C	-1	0	-19	3	.
O=C(Nc1nnc(-c2ccccc2Cl)s1)c1ccccc1F	27*	0	-1	-1	3
O=c1ccc(-c2ccc(S(=O)(=O)N3CCN(c4ccccc4)CC3)o2)n[nH]1	120*	0	7	2	62*	RORg DNA counter=>40
C[n+]1c(-c2ccccc2)cc2c(=Cc3ccccc3)c3ccccc3n21	2	1	1	3	.
CCN(CC)S(=O)(=O)c1ccc2[nH]cc(C(=O)NCCN3CCCCC3C)c(=O)c2c1 (stereo not drawn)	-4	0	0	-2	.
COc1ccc(N2C(=O)c3cccc4cccc(c34)C2=O)cc1	28*	0	3	-1	26*
COCCNC(=O)c1ccc2c(=O)n(CCCN3CCCC3=O)c(=S)[nH]c2c1	2	0	-8	-8	.
Cc1ccc(-n2nc(C(=O)c3ccccc3)n3c(=O)cc(-c4ccccc4)nc23)cc1	49*	0	4	40	16
COc1ccc(-n2c(SCc3nc4ccccc4[nH]3)nc3ccccc3c2=O)cc1	-6	.	.	.	.
CCOC(=O)c1nn(-c2ccc(Cl)cc2)c2nc(-c3ccc(C)cc3)c(C#N)c(=O)n12	36*	0	0	0	37*	RORg DNA counter=>40
CCOC(=O)c1c(NC(=O)CSc2nc(C)cc(C)c2C#N)sc(C(C)=O)c1C	35*	0	9	-3	17*
Cc1cc(C(=O)CSc2nc(N)cc(=O)[nH]2)ccc1F	-1	0	-2	0	.
Cc1ccccc1/C=C1\SC(=S)N(/N=C/c2cc([N+](=O)[O-])ccc2O)C1=O	22*	0	-3	6	4
COc1ccc(N=Cc2c(O)n(-c3cccc(C)n3)c(=O)c3ccccc23)c(OC)c1	53*	1	55	41	9
COC(=O)C1=CN(c2ccc(N3CCOCC3)cc2)C(N)=C(C#N)C1c1cccc(F)c1 (stereo not drawn)	24*	0	0	3	8
COc1ccc(C(C)=O)cc1COC(=O)c1ccc(OCc2c(C)noc2C)cc1	16*	0	9	-1	12
COC(=O)[C@H]1C[C@@]2(N3CCCCC3)c3ccccc3N(C(=O)OC(C)(C)C)[C@H]2N1C(=O)OC(C)(C)C	-12	.	.	.	.
CCCCn1c(SCC(=O)Nc2cc(C)on2)nc2ccccc2c1=O	43*	0	-1	3	14
CCN(c1cccc(C)c1)S(=O)(=O)c1cc2c3c(c1)CCC(=O)N3CCC2	53*	2	1	1	62*	RORg DNA counter=>40
CCNc1nc(C)cc(COC)c1C#N	-3	1	-2	0	.
Cc1ccc(-n2c(C)cc(/C=C3\SC(=O)NC3=O)c2C)cc1	-3	0	-3	5	.
SMILES	Rev-erbA mod	aDG glyco act	CSN inh	HNF4A DNA FP	NR1D1 mod conf	others
O=C(Nc1ccccc1Cl)OC1CC2CC1[C@H]1CCCCN1[C@H]2Cc1ccccc1 (stereo partly drawn)	4	.	.	.	.
COc1ccc(C(=O)COC(=O)c2cc(=O)[nH]c3ccccc23)c(OC)c1	77*	0	-3	1	37*	RORg DNA counter=>40
Clc1ccc(-c2cnc(Oc3ccccc3)nc2)cc1	5	0	-1	-3	.
COc1ccc(N2C(=O)c3cccc4c(N(C)CCO)ccc(c34)C2=O)cc1	42*	0	-10	-35	36*	RORg DNA counter=>40
Cc1ccc(-c2nnc(-n3ncc(C#N)c3N)c3ccccc23)cc1C	33*	0	-6	0	27*
O=C(Nc1ccccc1N1CCCCC1)c1ccc(Cl)c([N+](=O)[O-])c1	5	0	0	-2	.
C/C=C/c1ccccc1OCCCN1CCC(C(O)(c2ccccc2)c2ccccc2)CC1	7	.	.	.	.
CC[C@@H](CCC(=O)N(c1ccccc1)c1ccccc1)c1ccc(C)cc1	-5	.	.	.	.
O=C(Nc1ccc2c(c1)C(=O)NC2=O)c1cccc(Cl)c1	16	0	8	5	.
CCN(CC)c1ccc(C(=O)OCc2cc(=O)oc3cc(O)ccc23)cc1	33*	0	7	4	17*
CC1(C)Oc2ccc(C(=O)N3CCCC3)cc2NC1=O	-6	.	.	.	.
O=S(=O)(c1ccc2nc(N3CCN(c4ccccc4)CC3)ccc2c1)N1CCCCC1	83*	0	-3	2	56*	RORg DNA counter=>40
Cc1ccc(S(=O)(=O)N2CCN(C(=O)c3cccn3C)CC2)cc1	3	.	.	.	.
O=C(NC1CCCCN(Cc2cccc(F)c2)C1=O)c1cccc(C(F)(F)F)c1 (stereo not drawn)	-6	.	.	.	.
C=CC[C@H]1c2ccccc2[C@H]2N3N=Cc4ccccc4[C@H]3[C@H](CCCC)C(=O)N2N1C(=O)c1ccccc1	2	.	.	.	.
CC(C)c1[nH]nc2c1C(c1ccc3c(c1)OCO3)NC2=O (stereo not drawn)	22*	.	.	.	-5
CC1=NN(c2ccccc2)C(=O)/C1=C/C=C/C=C/N(C)C	51*	0	104	190	53*
COC(=O)c1ccccc1NC(=O)C1=CC(c2cccs2)=NS(=O)(=O)N1C	52*	0	-5	2	32*	RORg DNA counter=3*
Cc1sc(NC(=O)c2ccccc2)c(C(=O)NC(C)C)c1C	24*	0	10	-3	3
CCOC(=O)Nc1ccc2c(c1)[C@@]1(CC(=O)N(CC(C)C)C1c1ccccc1)C(=O)N2C (stereo partly drawn)	11	.	.	.	.
NC[C@H]1O[C@H](O[C@H]2C(O[C@@H]3O[C@H](CO)[C@@H](O)[C@H]3O)[C@@H](O)[C@H](N)C[C@@H]2N)[C@H](N)[C@@H](O)[C@@H]1O (stereo partly drawn)	-2	.	.	.	.
Cc1nc(N2CCN(c3ccccn3)CC2)c2c(C)c(C(=O)Nc3ccccc3F)sc2n1	15	0	3	1	.
CCN(C)c1nc(C)nc2c1nnn2Cc1ccccc1	3	.	.	.	.
Cc1nn2c(N)c(C#N)cnc2c1-c1ccc(Cl)cc1	51*	0	0	0	34*	RORg DNA counter=>40
CC(C)CNc1cccc2c1S(=O)(=O)N(Cc1cn(Cc3cccc(F)c3)nn1)Cc1ccccc1O2	6	.	.	.	.
Cc1ccc(Cl)cc1N1CCN(Cc2nc3c(c(=O)[nH]c(=O)n3C)n2Cc2ccccc2F)CC1	29*	0	5	2	19*
COc1cc2sc3ccc(C#Cc4ccccn4)cc3c(=O)c2cc1OC	26*	0	54*	175	27*
CCC(C)NC(=O)CNc1nnnn1-c1ccccc1 (stereo not drawn)	-2	.	.	.	.

Screening data as filed in PubChem.
